Published values collected from several papers.
Lines come from different studies, so protocols differ.
CCKBR: Gastrin/cholecystokinin type B receptor (CCKBR, Homo sapiens, UniProt P32239)
USP10: Ubiquitin carboxyl-terminal hydrolase 10 (USP10, Homo sapiens, UniProt Q14694)
BDKRB1: B1 bradykinin receptor (BDKRB1, Homo sapiens, UniProt P46663)
FAAH: Fatty-acid amide hydrolase 1 (FAAH, Homo sapiens, UniProt O00519)
PTGS1: Prostaglandin G/H synthase 1 (PTGS1, Homo sapiens, UniProt P23219)
MMP3: Stromelysin-1 (MMP3, Homo sapiens, UniProt P08254)
HTR2C: 5-hydroxytryptamine receptor 2C (HTR2C, Homo sapiens, UniProt P28335)
MTNR1A: Melatonin receptor type 1A (MTNR1A, Homo sapiens, UniProt P48039)

Compound	target	assay	conditions	inhibition [%]
COc1ccc(S(=O)(=O)N2CCCCC2)cc1C	CCKBR	ligand displacement, radioligand	10 µM	< 30
CN(C)C(=O)COC(=O)Cc1ccc(OC(=O)c2ccc(NC(=N)N)cc2)cc1	USP10	enzyme activity, inhibitor	10 µM	2
CN(CCN1CCC(OC(=O)Nc2ccccc2-c2ccccc2)CC1)C(=O)c1ccc(CN2CCC(C(N)=O)CC2)cc1	BDKRB1	ligand displacement, radioligand	1 µM	0
COc1ccccc1N(C)C(=O)Oc1nsnc1N1CCCCC1	FAAH	enzyme activity, inhibitor	10 µM, cell membranes	18
c1ccc(C(NCCNC(c2ccccc2)c2ccccc2)c2ccccc2)cc1	PTGS1	enzyme activity, inhibitor	10 µM	66
CN(C(=O)Oc1nsnc1N1CCCCC1)c1ccc(C#N)cc1	FAAH	enzyme activity, inhibitor	10 µM, cell membranes	19
C#Cc1n[nH]c2c(-c3cn(C(C)c4ccccn4)c(=O)[nH]c3=O)cc(F)cc12 (centres unmarked)	Tyrosine-protein kinase receptor TYRO3 (TYRO3, Homo sapiens, UniProt Q06418)	enzyme activity, inhibitor	1 µM	79
N=C(N)c1ccc2cc(OC(=O)c3ccc(N=C(N)N)cc3)ccc2c1	USP10	enzyme activity, inhibitor	10 µM	0
Cn1cc(-c2cccc(N3CCc4c(sc5c4CC(C)(C)C5)C3=O)c2CO)cc(Nc2ccncn2)c1=O	Aurora kinase A (AURKA, Homo sapiens, UniProt O14965)	enzyme activity, inhibitor	1 µM	3
C[C@H](C(=O)N[C@H]1COc2ccccc2[C@@H]1S(C)(=O)=O)c1ccc(F)cc1	CCKBR	cell-free assay	10 µM	7
COc1ccc(S(=O)(=O)N(CC(=O)NO)CC(C)C)cc1	MMP3	enzyme activity, inhibitor	10 nM	20
COc1cc2c3c(c1OC)-c1cc4c(cc1CC3N(C)CC2)OCO4 (racemic)	HTR2C	ligand displacement, radioligand	10 µM	103
c1ccc(OCc2cc(OC[C@@H]3CCN3)on2)cc1	Sigma intracellular receptor 2 (Tmem97, Rattus norvegicus, UniProt Q5U3Y7)	ligand displacement, radioligand	10 µM	< 50
O=C(Nc1cccnn1)N1CCN([C@@H]2CCOc3cc(C(F)(F)F)ccc32)CC1	MTNR1A	ligand displacement	20 µM	16
CN(C(=O)Oc1nsnc1N1CCCCC1)C1CCCCCC1	FAAH	enzyme activity, inhibitor	10 µM, cell membranes	21
Cn1cc(-c2cc(F)cc(N3CCn4c(cc5c4CCCC5)C3=O)c2CO)cc(Nc2ccc(N3CCN(C4COC4)CC3)cn2)c1=O	Mitogen-activated protein kinase kinase kinase 8 (MAP3K8, Homo sapiens, UniProt P41279)	enzyme activity, inhibitor	0.1 µM	17

Compound	target	assay	conditions	inhibition [%]
Clc1ccc2c(C3CCN(CCc4c[nH]c5ccccc45)CC3)c[nH]c2c1	PTGS1	enzyme activity, inhibitor	10 µM	31
COCCN(CCOC)C(=O)[C@@]12C[C@@H]1[C@@H](n1cnc3c(N)nc(Cl)nc31)[C@H](O)[C@@H]2O	HTR2C	ligand displacement, radioligand	10 µM	12
CN(C(=O)Oc1nsnc1N1CCCCC1)C1CCCCCCC1	FAAH	enzyme activity, inhibitor	10 µM, cell membranes	13
C#Cc1n[nH]c2c(-c3cn([C@@H](C)c4ccccc4)c(=O)[nH]c3=O)cc(F)cc12	Aurora kinase C (AURKC, Homo sapiens, UniProt Q9UQB9)	enzyme activity, inhibitor	0.1 µM	-1.2
CCOC(=O)c1ccc(OC(=O)CCCCCNC(=N)N)cc1	MMP3	enzyme activity, inhibitor	10 µM	18
COCc1c(-c2cc3cc(C)cc(OC)c3s2)c2c(N)ncnn2c1CN1CCNC(=O)C1	BDKRB1	ligand displacement, radioligand	10 µM	5
C[C@@H](O)[C@H](N)C(=O)N1CCC[C@H]1C(=O)N1CCC[C@H]1C(=O)N[C@H](C(N)=O)[C@@H](C)O	FAAH	enzyme activity, inhibitor	30 µM	-15
CCCCc1ccc(C(=O)O)nc1	MMP3	enzyme activity, inhibitor	1 mM, pH 6	> 80
COc1cccc(N(C)C(=O)Oc2nsnc2N2CCCCC2)c1	FAAH	enzyme activity, inhibitor	10 µM, cell membranes	17
COc1cc(Nc2ncc(F)c(Nc3ccc4c(n3)NC(=O)C(C)(C)O4)n2)cc(OC)c1OC	Serine/threonine-protein kinase ULK3 (ULK3, Homo sapiens, UniProt Q6PHR2)	binding	10 µM	100
CN(C(=O)Oc1nsnc1N1CCCCC1)c1cccc(-c2ccccc2)c1	FAAH	enzyme activity, inhibitor	10 µM, cell membranes	13
CCC(C)c1ccccc1OCC(=O)N1CCC(C(=O)Nc2ccc3c(c2)OCO3)CC1 (centres unmarked)	Trypanothione synthetase (Trypanosoma cruzi, UniProt Q9GT49)	enzyme activity, inhibitor, absorbance	25 µM	5.5
CN(C(=O)Oc1nsnc1N1CCCCC1)c1cccc(F)c1	FAAH	enzyme activity, inhibitor	10 µM, cell membranes	48
CC(C)N1CCC[C@H]1CNC(=O)c1cn(C2CCCC2)c(=O)c2c1c1ccccc1n2C	MTNR1A	ligand displacement, radioligand	10 µM	37
CN(C(=O)Oc1nsnc1N1CCCCC1)c1ccc(F)cc1	FAAH	enzyme activity, inhibitor	10 µM, cell membranes	22
Cc1ncc(C)n2nc(/C=C/c3nc(N4CCCC4)cc(N4CCOCC4)n3)nc12	CCKBR	cell-free assay	10 µM	-16
